The structures appear in SMILES notation. Values after ≈ are worked out from the molar mass of the structure shown.

One molecule from ChEMBL document CHEMBL1649111, “Restoration of susceptibility of intracellular methicillin-resistant Staphylococcus aureus to beta-lactams: comparison of strains, cells, and antibiotics” (Antimicrob Agents Chemother, 2008) can be followed below.

For series [1], the system named is Staphylococcus aureus. The series can be described thus: Antimicrobial activity against intracellular beta-lactamase negative methicillin-susceptible Staphylococcus aureus ATCC 25923 infected in activated human THP-1 cells assessed as increase in bacterial count from original inoculum at low compound concentration after 24 hrs at pH 7.4. It counts as functional.

In series [2] the test system is Staphylococcus aureus. The series is described as follows: Antimicrobial activity against animal acquired methicillin-resistant Staphylococcus aureus N7112046 by broth microdilution method at pH 7.4. It counts as functional.
In series [3] the test system is Staphylococcus aureus. The series is described as follows: Bacteriostatic activity against beta-lactamase negative methicillin-susceptible Staphylococcus aureus ATCC 25923 infected in human THP-1 cells assessed as decrease in bacterial growth after 24 hrs at pH 5.5. It counts as functional. Put shortly: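 MSSA ATCC 25923 phagocytized by unactivated THP-1 macrophages; extracellular antibiotic from about 0.01× to 100× the broth MIC at pH 5.5, with gentamicin 0.5 mg/liter to block extracellular growth. CFU per mg cell protein counted at 24 h vs. original inoculum (n = 3). A Hill equation (slope factor 1) gives Emin/Emax, extrapolated to infinitely low/high concentration. Static concentration is read by graphical interpolation.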

For series [4], the system named is Staphylococcus aureus. The series is described as follows: Antimicrobial activity against intracellular hospital acquired methicillin-resistant Staphylococcus aureus ATCC 33591 infected in activated human THP-1 cells assessed as decrease in bacterial count from original inoculum at high compound concentration after 24 hrs at pH 7.4. It is filed as functional. In short, it runs like this: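 THP-1 cells activated by 24-h culture with phorbol myristate acetate 2 mg/liter, then infected like unactivated THP-1. Cloxacillin dose range in mg/liter for 24 h. CFU per mg cell protein relative to the original inoculum, n = 3. Emin and Emax extrapolated from a Hill fit (slope 1), with EC50 as total drug; static concentration by graphical interpolation.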

For series [5], the system named is Staphylococcus aureus. The series is described as follows: Antimicrobial activity against intracellular hospital acquired methicillin-resistant Staphylococcus aureus ATCC 33591 infected in human Calu3 cells assessed as decrease in bacterial count from original inoculum at high compound concentration after 24 hrs at pH 7.4. It is filed as functional, Calu-3. In short, it runs like this: (§1)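 Primary human skin keratinocytes or Calu-3 bronchial epithelial cells, given an inoculum of 5 × 10⁷ to 1 × 10⁸ bacteria/ml and 2 h for internalization. Post-phagocytosis load 1.5 × 10⁶ to 3.0 × 10⁶ CFU per mg cell protein. Cloxacillin dose range in mg/liter for 24 h, n = 3. Hill-derived Emin, Emax and EC50; static concentration interpolated.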

The test system of series [6] is Staphylococcus aureus. The series is described as follows: Antimicrobial activity against hospital acquired methicillin-resistant Staphylococcus aureus ATCC 33591 by broth microdilution method at pH 7.4. It is filed as functional. Put shortly:
(§2)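 Minimal inhibitory concentration by broth microdilution at pH 7.4, read in mg/liter. The MRSA genotype was confirmed by mecA PCR, and the SCCmec subgroup was assigned by multiplex PCR.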

The test system of series [7] is Staphylococcus aureus. The series is described as follows: Antimicrobial activity against hospital acquired methicillin-resistant and vancomycin-intermediate Staphylococcus aureus VRS2 obtained from wound, skin and soft tissue infection of patient infected in human THP-1 cells assessed as decrease in bacterial count from original inoculum at high compound concentration after 24 hrs at pH 5.5. It counts as functional. Put shortly:
(§3)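 Human THP-1 macrophages infected with each S. aureus strain. Cloxacillin added extracellularly at about 0.01× to 100× the broth MIC measured at pH 5.5, with gentamicin 0.5 mg/liter to stop extracellular growth. Incubated 24 h. CFU counted per mg cell protein as change from the post-phagocytosis inoculum, n = 3. Emin, Emax and EC50 from a Hill fit; static concentration by graphical interpolation.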

The test system of series [8] is Staphylococcus aureus. The series is described as follows: Antimicrobial activity against Panton-valentine leukocidin positive community acquired methicillin-resistant Staphylococcus aureus N4042228 infected in human THP-1 cells assessed as increase in bacterial count from original inoculum at low compound concentration after 24 hrs at pH 5.5. It counts as functional. Put shortly: (§4)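 Bacteria phagocytosed by unactivated human THP-1 macrophages, then incubated 24 h with extracellular antibiotic at about 0.01× to 100× the pH 5.5 broth MIC. CFU per mg cell protein counted against the original inoculum, n = 3. A Hill-equation fit (slope factor 1) gave Emin and Emax, extrapolated to infinitely low and high concentration, and EC50. Static concentration was graphically interpolated.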

In series [9] the test system is Staphylococcus aureus. The series can be described thus: Antimicrobial activity against hospital acquired methicillin-resistant Staphylococcus aureus HMC546 by broth microdilution method at pH 7.4. It is filed as functional. Put shortly:
as §2

Series [10] concerns Staphylococcus aureus. The series is described as follows: Antimicrobial activity against hospital acquired methicillin-resistant Staphylococcus aureus N4120210 obtained from urinary tract infection of patient infected in human THP-1 cells assessed as decrease in bacterial count from original inoculum at high compound concentration after 24 hrs at pH 5.5. It counts as functional, Urine. Put shortly:
as §4

Series [11] concerns Staphylococcus aureus. The series can be described thus: Antimicrobial activity against constitutive beta-lactamase negative methicillin-resistant Staphylococcus aureus COL NRS100 infected in human THP-1 cells assessed as decrease in bacterial growth after 24 hrs at pH 5.5. It counts as functional, organism-based. The following applies: COL NRS100, THP-1, 24 h. In short, it runs like this: as §4

Series [12] has as its system Staphylococcus aureus. The series is described as follows: Antimicrobial activity against hospital acquired methicillin-resistant and […] Staphylococcus aureus VRS2 obtained from patient with wound, skin and soft tissue infection by broth microdilution method at pH 5.5. It counts as functional. A general note: Broth dilution looks for growth in wells or tubes with falling amounts of substance.

Series [13] concerns Staphylococcus aureus. The series is described as follows: Bacteriostatic activity against intracellular hospital acquired methicillin-resistant Staphylococcus aureus ATCC 33591 infected in human Calu3 cells assessed as decrease in bacterial growth after 24 hrs at pH 7.4. It counts as functional, Calu-3. In short, it runs like this: as §1
In series [14] the test system is Staphylococcus aureus. The series can be described thus: Antimicrobial activity against beta-lactamase negative methicillin-susceptible Staphylococcus aureus ATCC 25923 infected in human THP-1 cells assessed as decrease in bacterial growth after 24 hrs at pH 5.5. The following applies: ATCC 25923, THP-1, 24 h. It counts as functional, organism-based. In short, it runs like this:
as §4

Series [15] relates to Staphylococcus aureus. The series can be described thus: Antimicrobial activity against hospital acquired methicillin-resistant and vancomycin-intermediate Staphylococcus aureus NRS126 obtained from patient with bloodstream infection by broth microdilution method at pH 7.4. It counts as functional. In short, it runs like this: as §2
The subject of a further series is THP-1. The series is described as follows: Ratio of intracellular to extracellular drug level in human THP1 cells at 250 mg/L after 24 hrs. It counts as ADME, cell-based. To be noted: thp-1, 24 h. In short, it runs like this:
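THP-1 cells incubated 24 h at 250 mg/liter extracellular drug. Cell lysates assayed microbiologically with MSSA ATCC 25923; content expressed per mg total protein. Cellular/extracellular ratio calculated assuming cell volume of 5 μl per mg protein.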

The subject of series [16] is Staphylococcus aureus. The series is described as follows: Antimicrobial activity against Panton-valentine leukocidin positive community acquired methicillin-resistant Staphylococcus aureus NRS192 obtained from patient with pneumonia and septic arthritis by broth microdilution method at pH 5.5. It counts as functional.
For series [17], the system named is Staphylococcus aureus. The series is described as follows: Antimicrobial activity against hospital acquired methicillin-resistant and vancomycin-intermediate Staphylococcus aureus NRS126 obtained from bloodstream infection of patient infected in human THP-1 cells assessed as decrease in bacterial count from original inoculum at high compound concentration after 24 hrs at pH 5.5. It counts as functional. In short, it runs like this: as §4

Series [18] has as its system Staphylococcus aureus. The series can be described thus: Antimicrobial activity against hospital acquired methicillin-resistant Staphylococcus aureus HMC546 by broth microdilution method at pH 5.5. It is filed as functional.
Series [19] deals with Staphylococcus aureus. The series can be described thus: Bacteriostatic activity against hospital acquired methicillin-resistant Staphylococcus aureus N4120032 infected in human THP-1 cells assessed as decrease in bacterial growth after 24 hrs at pH 5.5. It is filed as functional. In short, it runs like this: as §3
Series [20] deals with Staphylococcus aureus. The series can be described thus: Antimicrobial activity against hospital acquired methicillin-resistant and vancomycin-intermediate Staphylococcus aureus VRS2 obtained from patient with wound, skin and soft tissue infection by broth microdilution method at pH 7.4. It counts as functional. In short, it runs like this:
as §2

The subject of series [21] is Staphylococcus aureus. The series is described as follows: Antimicrobial activity against beta-lactamase negative methicillin-susceptible Staphylococcus aureus ATCC 25923 by broth microdilution method at pH 5.5. It counts as functional.
Series [22] concerns Staphylococcus aureus. The series can be described thus: Antimicrobial activity against hospital acquired methicillin-resistant and vancomycin-intermediate Staphylococcus aureus NRS18 obtained from patient with wound, skin and soft tissue infection by broth microdilution method at pH 5.5. It is filed as functional.

As usually defined, the MIC is the least concentration at which growth counts as inhibited. Read a low MIC as a more susceptible organism. `Cc1onc(-c2ccccc2Cl)c1C(=O)N[C@@H]1C(=O)N2[C@@H]1SC(C)(C)[C@@H]2C(=O)O` [CLOXACILLIN]: the log10cfu in the series on Staphylococcus aureus [1] was determined as 3.05; in the series with Staphylococcus aureus [4] it was 0.7; in the series with Staphylococcus aureus [5] it was 0.93; with Staphylococcus aureus [7] it was 0.78; in the series on Staphylococcus aureus [8], 2.68; with Staphylococcus aureus [10] it was 0.63. In addition, in the series on Staphylococcus aureus [17], the log10cfu is 0.69. The MIC came to 512 µg/mL (≈ 1170 µM) against Staphylococcus aureus [2]; 16 µg/mL (≈ 36.7 µM) in the series on Staphylococcus aureus [6]; 16 µg/mL (≈ 36.7 µM) in the series on Staphylococcus aureus [9]; 0.06 µg/mL (≈ 0.138 µM) with Staphylococcus aureus [12]; 16 µg/mL (≈ 36.7 µM) against Staphylococcus aureus [15]; 0.06 µg/mL (≈ 0.138 µM) against Staphylococcus aureus [16]. Besides, the MIC stood at 0.25 µg/mL (≈ 0.574 µM) in the series on Staphylococcus aureus [18], 32 µg/mL (≈ 73.4 µM) with Staphylococcus aureus [20], 0.06 µg/mL (≈ 0.138 µM) against Staphylococcus aureus [21] and 0.06 µg/mL (≈ 0.138 µM) against Staphylococcus aureus [22]. Further, the Activity amounted to 11 ×MIC in the series on Staphylococcus aureus [3], 1 mg/L with Staphylococcus aureus [13] and 33.1 ×MIC in the series on Staphylococcus aureus [19]. Also, the EC50 in the series on Staphylococcus aureus [11] amounted to 2.74 ×MIC; in the series on Staphylococcus aureus [14], 4.44 ×MIC. Moreover, in the series on THP-1, the Ratio amounted to 0.28.
